Test results: ChEMBL document CHEMBL1131622, “(+/-)-trans-2-[3-methoxy-4-(4-chlorophenylthioethoxy)-5-(N-methyl-N- hydroxyureidyl)methylphenyl]-5-(3,4, 5-trimethoxyphenyl)tetrahydrofuran (CMI-392), a potent dual 5-lipoxygenase inhibitor and platelet-activating factor receptor antagonist” (J Med Chem, 1998)
Where “and” joins values, the source holds several entries; their conditions need not be identical. Identical values can stand only once.

Assays:
[1] = species: Homo sapiens; experiment: (§1) Compound was evaluated for inhibiting production of LTB4 in calcium Ionophore (A23187) activated human whole blood.; format: functional
In short: (§2)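 Heparinized human whole blood (1 mL) preincubated with compound in DMSO 15 min at 37 °C, then stimulated with A23187 (50 μM final) 30 min at 37 °C; plasma LTB4 measured by EIA. IC50 by regression; percent inhibition also reported at 3 μM.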

[2] = biological target: T1, Polyunsaturated fatty acid 5-lipoxygenase (Rattus norvegicus, UniProt P12527); experiment: Inhibition of 5-lipoxygenase mediated conversion of [14C]arachidonic acid to leukotrienes in RBL-2H3 cells; format: cell-based
T1 sequence (P12527 whole entry): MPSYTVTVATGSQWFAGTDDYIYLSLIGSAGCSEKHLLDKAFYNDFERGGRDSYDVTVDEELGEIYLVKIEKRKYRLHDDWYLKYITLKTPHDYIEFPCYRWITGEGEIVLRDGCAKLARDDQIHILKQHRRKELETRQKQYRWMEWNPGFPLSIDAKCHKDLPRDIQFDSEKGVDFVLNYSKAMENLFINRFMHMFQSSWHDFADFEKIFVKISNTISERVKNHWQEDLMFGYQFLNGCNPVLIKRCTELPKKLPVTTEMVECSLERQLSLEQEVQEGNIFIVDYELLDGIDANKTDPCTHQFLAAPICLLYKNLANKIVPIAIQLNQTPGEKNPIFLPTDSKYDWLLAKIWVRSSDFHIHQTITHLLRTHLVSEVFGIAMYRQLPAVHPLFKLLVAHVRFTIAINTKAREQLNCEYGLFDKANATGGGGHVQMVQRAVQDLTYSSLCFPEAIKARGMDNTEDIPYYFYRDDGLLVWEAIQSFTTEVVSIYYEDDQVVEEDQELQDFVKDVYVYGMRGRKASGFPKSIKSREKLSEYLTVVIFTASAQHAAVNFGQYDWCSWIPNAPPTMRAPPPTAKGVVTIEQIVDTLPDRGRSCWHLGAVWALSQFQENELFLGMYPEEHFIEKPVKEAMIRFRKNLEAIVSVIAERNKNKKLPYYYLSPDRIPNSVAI
In short: (§3)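 Lysate plus compound (DMSO) in buffer with 0.1 M NaCl, 0.7 mM CaCl2, 20 min room temperature, then [14C]AA substrate mix 5 min 37 °C. Products extracted, resolved by silica TLC, autoradiography/densitometry; IC50 by regression.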

[3] = test system: Mus musculus; experiment: (§4) In vivo activity against acute TPA-induced ear edema in mouse.; format: functional
In short: (§5)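 Mice, 8 per group, TPA in acetone (10 μL) applied topically to both ear surfaces with or without drug. Sacrifice at 6 h; punch biopsies weighed, MPO measured spectrophotometrically in homogenized tissue, histology also done; compared with maximal control.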

[4] = biological target: Platelet-activating factor receptor (Homo sapiens, UniProt P25105); experiment: Displacement of [3H]PAF from PAF receptor of human platelet membranes
[5] = test system: Mus musculus; experiment: In vivo inhibition against PAF induced hemoconcentration in mice at a concentration of 3 mg/kg; format: functional
In short: (§6)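 Mice given compound iv at 3 mg/kg in 0.5% DMSO saline, then PAF (10 μg, in 0.25% BSA/saline) iv by tail vein 15 min later. Tail blood taken 15 min after PAF for hematocrit; percent inhibition relative to vehicle control.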

[6] = test system: Mus musculus; experiment: as §4; format: functional; in short: as §5; remark: listed apart in the source
[7] = test system: Mus musculus; experiment: In vivo inhibition against arachidonic acid induced ear Edema in mice at a concentration of 3 mg/kg; format: functional
In short: (§7)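 Compound given iv at 3 mg/kg in 0.5% DMSO saline 15 min before topical arachidonic acid (0.5 mg in acetone/pyridine/water 97:2:1) on both ears of mice. Sacrifice at 1 h; 7-mm ear punches weighed, edema as mean wet weight.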

[8] = test system: Mus musculus; experiment: In vivo activity against arachidonic acid induced ear edema in mouse.; format: functional; in short: as §7
[9] = species: Homo sapiens; experiment: In vitro inhibition of LTB4 production in human whole blood; format: functional; in short: as §2
[10] = test system: Mus musculus; experiment: In vivo activity against chronic TPA-induced ear edema in mouse.; format: functional
In short: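 Mice, 8 per group, TPA in acetone (10 μL) applied topically to both ears once a day every 2 days for 10 days. Drug applied topically twice daily over the last 3 days. Punch biopsies weighed; MPO measured spectrophotometrically; histology also done.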

[11] = Half-life was determined; format: ADME; conditions: human
[12] = In vivo activity against platelet activating factor (PAF)-induced hemoconcentration in mouse.; format: functional; in short: as §6
[13] = species: Homo sapiens; experiment: as §1; format: functional; design: concentration or dose not given beside the values; in short: as §2
[14] = biological target: T1, Polyunsaturated fatty acid 5-lipoxygenase; experiment: 5-lipoxygenase inhibitory activity determined by measuring the conversion of [14C]arachidonic acid to leukotrienes in RBL-2H3 cell using thin-layer chromatography.; format: cell-based; in short: as §3

Sequence of Platelet-activating factor receptor (P25105 whole entry): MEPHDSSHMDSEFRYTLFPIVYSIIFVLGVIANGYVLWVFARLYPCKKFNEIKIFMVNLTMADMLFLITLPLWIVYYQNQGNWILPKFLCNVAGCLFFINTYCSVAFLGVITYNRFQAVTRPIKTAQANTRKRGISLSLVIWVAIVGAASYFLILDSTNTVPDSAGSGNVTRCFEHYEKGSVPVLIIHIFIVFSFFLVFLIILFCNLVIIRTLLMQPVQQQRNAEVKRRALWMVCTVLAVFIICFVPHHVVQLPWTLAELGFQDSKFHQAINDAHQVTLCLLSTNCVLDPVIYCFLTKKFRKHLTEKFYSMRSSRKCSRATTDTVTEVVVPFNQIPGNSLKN

IC50 [1] [nM]	IC50 [2] [nM]	IC50 [4] [nM]	SMILES	inhibition in vivo at 3 mg/kg [5] [%]	inhibition in vivo at 3 mg/kg [7] [%]	Inhibition [13] [%]	also measured
3500			CCCCN(O)C(=O)Nc1cc([C@@H]2CC[C@@H](c3cc(OC)c(OC)c(OC)c3)O2)cc(OC)c1OCCC				
100	298		CC(C#Cc1ccc(Oc2ccc(F)cc2)o1)N(O)C(N)=O (stereo not drawn)				
7800	100	10	COc1cc([C@@H]2CC[C@@H](c3cc(OC)c(OC)c(OC)c3)O2)cc(CNC(=O)N(C)O)c1OCCSc1ccc(Cl)cc1 (racemic)	56	46		ED50 [3]: 299 ug ear-1; ED50 [6]: 269 ug ear-1; ED50 [8]: 1.8 mg/kg; IC50 [9]: 7800 nM; ED50 [10]: 552 ug ear-1 and 580 ug ear-1; half-life [11]: 30 min; ED50 [12]: 2.2 mg/kg
	33	23	CCCCN(O)C(=O)Nc1cc([C@@H]2CC[C@@H](c3cc(OC)c(OC)c(OC)c3)O2)cc(OC)c1OCCSc1ccccc1Br (racemic)	34	26	48	
7500	43	22	CCCCN(O)C(=O)Nc1cc([C@@H]2CC[C@@H](c3cc(OC)c(OC)c(OC)c3)O2)cc(OC)c1OCCSc1cccc(Br)c1 (racemic)	28	40		
1200	19	21	CCCCN(O)C(=O)Nc1cc([C@@H]2CC[C@@H](c3cc(OC)c(OC)c(OC)c3)O2)cc(OC)c1OCCSc1ccc(Br)cc1 (racemic)				
	17	45	CCCCN(O)C(=O)Nc1cc([C@@H]2CC[C@@H](c3cc(OC)c(OC)c(OC)c3)O2)cc(OC)c1OCCSc1ccc(Cl)c(Cl)c1 (racemic)	26	26	61	
	118	2	CCCCN(O)C(=O)Nc1cc([C@@H]2CC[C@@H](c3cc(OC)c(OC)c(OC)c3)O2)cc(OC)c1OCCSc1c(F)c(F)cc(F)c1F (racemic)	59	30	3	
		38	CCCCN(O)C(=O)Nc1cc([C@@H]2CC[C@@H](c3cc(OC)c(OC)c(OC)c3)O2)cc(OC)c1OCCS(=O)(=O)c1ccc(Br)cc1 (racemic)	29	35	72	
6500		20	CCCCN(O)C(=O)Nc1cc([C@@H]2CC[C@@H](c3cc(OC)c(OC)c(OC)c3)O2)cc(OC)c1OCCSc1ccc(Cl)cc1 (racemic)	43	39		IC50 [14]: 58 nM
	71	39	CCCCN(O)C(=O)Nc1cc([C@@H]2CC[C@@H](c3cc(OC)c(OC)c(OC)c3)O2)cc(OC)c1OCCSc1ccc(OC)cc1 (racemic)	24	3	32	
		167	CCCCN(O)C(=O)NCc1cc([C@@H]2CC[C@@H](c3cc(OC)c(OC)c(OC)c3)O2)cc(OC)c1OCCSc1ccc(Cl)cc1 (racemic)			26	
	520	285	CCCCN(O)C(=O)Nc1cc([C@@H]2CC[C@@H](c3cc(OC)c(OC)c(OC)c3)O2)cc(OC)c1OCCS(=O)(=O)c1c(F)c(F)cc(F)c1F (racemic)	50	12		
	161	25	CCCCN(O)C(=O)Nc1cc([C@@H]2CC[C@@H](c3cc(OC)c(OC)c(OC)c3)O2)cc(OC)c1OCCS(=O)(=O)c1ccccc1Br (racemic)	60		19	
			CC(c1cc2ccccc2s1)N(O)C(N)=O (stereo not drawn) [ZILEUTON]			1	
